≈ marks a conversion by molar mass, not a printed value. Calls of active or inactive are those of the source. No cut-off for these calls is given here.
What was measured:
[1] = biological target: Casein kinase II subunit alpha' (Homo sapiens) (UniProt P19784); experiment: Competitive binding affinity to full length wild type human CSNK2A2 expressed in mammalian expression system at 10 uM by kinomescan method relative to control
Method in brief: (§1)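 DiscoveRX scanMAX kinase panel of protein and lipid kinases and common mutants; competitive binding of compound at 10 µM expressed as percentage of control (POC).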

[2] = biological target: Serine/threonine-protein kinase VRK2 (Homo sapiens) (UniProt Q86Y07); experiment: Competitive binding affinity to partial length wild type human VRK2 expressed in mammalian expression system at 10 uM by kinomescan method relative to control; method in brief: as §1
[3] = Antiproliferative activity against PTEN-deficient human OPM2 cells after 72 hrs by CellTiter-Glo assay; type: functional, cell-based; settings: OPM-2, 72 h
[4] = Aqueous solubility in pH 7.4 PBS after 48 to 72 hrs by HPLC analysis; type: physicochemical
Method in brief: (§2)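 Aqueous solubility determined in 0.01N HCl, PBS (pH 7.4) and FaSIF (pH 6.8).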

[5] = Antiproliferative activity against human KARPAS620 cells after 72 hrs by CellTiter-Glo assay; type: functional, cell-based; settings: Karpas-620, 72 h
[6] = Antiproliferative activity against human KMS11 cells after 72 hrs by CellTiter-Glo assay; type: functional, cell-based; settings: KMS-11, 72 h
[7] = Intrinsic clearance in human liver microsomes at 1 uM after 30 mins by LC-MS HRMS analysis; type: ADME; settings: read-out: CLH
[8] = AUC (0 to infinity) in Sprague-Dawley rat at 5 mg/kg, po; type: ADME, organism-based; set-up: dose 5 mg/kg, route oral, time infinity; settings: in vivo
Method in brief: (§3)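 Male Sprague Dawley rats, 3 animals per dosing route, mean values. iv dose 2 mg/kg as a solution in DMSO; po dose 5 mg/kg in 1% Tween 80, 2% HPMC, 97% water/methanesulfonic acid pH 2.2.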

[9] = biological target: Glycogen synthase kinase-3 beta (Homo sapiens) (UniProt P49841); experiment: Competitive binding affinity to full length wild type human GSK3B expressed in mammalian expression system at 10 uM by kinomescan method relative to control; method in brief: as §1
[10] = Antiproliferative activity against human L363 cells after 72 hrs by CellTiter-Glo assay; type: functional, cell-based; settings: L-363, 72 h
[11] = Antiproliferative activity against human KMS28BM cells after 72 hrs by CellTiter-Glo assay; type: functional, cell-based; settings: KMS-28BM
[12] = Aqueous solubility in pH 6.8 FsSIF after 48 to 72 hrs by HPLC analysis; type: physicochemical; method in brief: as §2
[13] = biological target: Serine/threonine-protein kinase TAO2 (Homo sapiens) (UniProt Q9UL54); experiment: Competitive binding affinity to partial length wild type human TAOK2 expressed in mammalian expression system at 10 uM by kinomescan method relative to control; method in brief: as §1
[14] = Intrinsic clearance in rat liver microsomes at 1 uM after 30 mins by LC-MS HRMS analysis; type: ADME; settings: read-out: CLH
[15] = Antiproliferative activity against human SKMM-2 cells after 72 hrs by CellTiter-Glo assay; type: functional, cell-based; settings: SK-MM-2, 72 h
[16] = Antiproliferative activity against human MM1S cells after 72 hrs by CellTiter-Glo assay; type: functional, cell-based; settings: MM1.S
[17] = Clearance in Sprague-Dawley rat at 2 mg/kg, iv relative to liver blood flow; type: ADME, organism-based; settings: in vivo; method in brief: as §3
[18] = Aqueous solubility in 0.01N HCl after 48 to 72 hrs by HPLC analysis; type: physicochemical; method in brief: as §2
KMS-12-BM [19] = experiment: Induction of apoptosis in human KMS-12-BM cells assessed as increase in cleaved-PARP levels at […] after 4 to 72 hrs by Western blot method; type: functional, cell-based
Homo sapiens = species: Homo sapiens; experiment: Competitive binding affinity to wild type human DYRK at 10 uM by kinomescan method relative to control; method in brief: as §1
[20] = Antiproliferative activity against human RPMI8226 cells after 72 hrs by CellTiter-Glo assay; type: functional, cell-based; settings: RPMI-8226, 72 h
KMS-12-BM [21] = experiment: Induction of apoptosis in human KMS-12-BM cells assessed as increase in cleaved caspase 6 levels at […] after 4 to 72 hrs by Western blot method; type: functional, cell-based
KMS-12-BM [22] = experiment: Induction of apoptosis in human KMS-12-BM cells assessed as increase in cleaved caspase 7 levels at […] after 4 to 72 hrs by Western blot method; type: functional, cell-based
[23] = Effect on total BAD levels in human KMS-12-BM cells at […] after 4 to 72 hrs by Western blot method; type: ADME, cell-based
[24] = biological target: Homeodomain-interacting protein kinase 3 (Homo sapiens) (UniProt Q9H422); experiment: Competitive binding affinity to partial length wild type human HIPK3 expressed in mammalian expression system at 10 uM by kinomescan method relative to control; method in brief: as §1
MDR1 = experiment: Permeability in rat LLC-PK1 cells expressing MDR1
[25] = Inhibition of Pim signaling in human KMS-12-BM cells assessed as upregulation of Pim1 expression at […] after 4 to 72 hrs by Western blot method; type: cell-based
[26] = Volume of distribution at steady state in Sprague-Dawley rat at 2 mg/kg, iv; type: ADME, organism-based; settings: in vivo, read-out: Vdss; method in brief: as §3
[27] = Inhibition of Pim signaling in human KMS-12-BM cells assessed as upregulation of Pim2 expression at […] after 4 to 72 hrs by Western blot method; type: cell-based
[28] = biological target: Glycogen synthase kinase-3 alpha (Homo sapiens) (UniProt P49840); experiment: Competitive binding affinity to full length wild type human GSK3A expressed in bacterial expression system at 10 uM by kinomescan method relative to control; method in brief: as §1
[29] = Antiproliferative activity against human KMS-12-BM cells after 72 hrs by CellTiter-Glo assay; type: functional, cell-based
[30] = Antiproliferative activity against human JJN-3 cells after 72 hrs by CellTiter-Glo assay; type: functional, cell-based; settings: JJN-3, 72 h
[31] = biological target: Phosphatidylinositol 4-phosphate 5-kinase type-1 gamma (Homo sapiens) (UniProt O60331); experiment: Competitive binding affinity to partial length wild type human PIP5K1C expressed in mammalian expression system at 10 uM by kinomescan method relative to control; method in brief: as §1
[32] = Oral bioavailability in Sprague-Dawley rat at 5 mg/kg; type: ADME, organism-based; settings: in vivo; method in brief: as §3
[33] = Antiproliferative activity against human MOLP2 cells after 72 hrs by CellTiter-Glo assay; type: functional, cell-based; settings: MOLP-2, 72 h
[34] = Inhibition of Pim signaling in human KMS-12-BM cells assessed as upregulation of Pim3 expression at […] after 4 to 72 hrs by Western blot method; type: cell-based
[35] = Mean residence time in Sprague-Dawley rat at 2 mg/kg, iv; type: ADME, organism-based; settings: in vivo; method in brief: as §3
[36] = Antiproliferative activity against human NCI-H929 cells after 72 hrs by CellTiter-Glo assay; type: functional, cell-based; settings: NCI-H929, 72 h
[37] = Antiproliferative activity against human MOLP8 cells after 72 hrs by CellTiter-Glo assay; type: functional, cell-based; settings: MOLP-8, 72 h
[38] = biological target: Homeodomain-interacting protein kinase 2 (Homo sapiens) (UniProt Q9H2X6); experiment: Competitive binding affinity to partial length wild type human HIPK2 expressed in mammalian expression system at 10 uM by kinomescan method relative to control; method in brief: as §1

C[C@@H]1C[C@H](N)CN(c2ccncc2Nc2ncc3ccc(-c4c(F)cccc4F)nn23)C1
Activity [1]: 2% | Activity [2]: 9.2% | IC50 [3]: 4380 nM | solubility [4]: 180 µg/mL (≈ 413 µM) | IC50 [5]: 162 nM | IC50 [6]: 100 nM | microsomal CLint at 1 µM [7]: 69 µL/min/mg | AUC [8]: 3.5 µM·h | Activity [9]: 2.3% | IC50 [10]: 332 nM | IC50 [11]: 86 nM | solubility [12]: 150 µg/mL (≈ 344 µM) | Activity [13]: 7.8% | microsomal CLint at 1 µM [14]: > 399 µL/min/mg | IC50 [15]: 228 nM | IC50 [16]: 361 nM | CL [17]: 40% | solubility [18]: 200 µg/mL (≈ 459 µM) | Activity (KMS-12-BM [19]): Active | Activity (Homo sapiens): 3.4% | IC50 [20]: 569 nM | Activity (KMS-12-BM [21]): Active | Activity (KMS-12-BM [22]): Active | Activity [23]: Non-Toxic | Activity [24]: 1.2% | Papp (MDR1): 4.5 ×10⁻⁶ cm/s | Activity [25]: Active | Vd [26]: 7.3 L/kg | Activity [27]: Active | Activity [28]: 1.4% | IC50 [29]: 216 nM | IC50 [30]: 375 nM | Activity [31]: 7% | F [32]: 17% | IC50 [33]: 332 nM | Activity [34]: Active | MRT [35]: 4.3 h | IC50 [36]: 337 nM | IC50 [37]: 58 nM | Activity [38]: 1.8%

— ChEMBL document CHEMBL3864151, “Discovery of imidazopyridazines as potent Pim-1/2 kinase inhibitors” (Bioorg Med Chem Lett, 2016)
